Measured values reported in ChEMBL document CHEMBL1140976, “1,2,3,4-tetrahydro-2-thioxopyrimidine analogs of combretastatin-A4” (Eur J Med Chem, 2008).

Experiments:
Format in all cases: functional, cell-based
[1] = test system: B16; experiment: Cytotoxicity against mouse B16 cells after 72 hrs by MTT assay; settings: B16, 72 h
In short: (§1)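 72-h MTT assay on murine cell lines (B16 melanoma, L1210 leukemia) grown in culture. IC50 is the compound concentration needed to reduce the cell population by 50% relative to an untreated control.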

[2] = test system: L1210; experiment: Cytotoxicity against mouse L1210 cells after 72 hrs by MTT assay; settings: L1210, 72 h; in short: as §1
[3] = test system: A10; experiment: Reduction of cellular microtubules in interphase rat A10 cells
In short: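 Interphase cellular microtubules scored in A-10 aortic smooth muscle cells after exposure to compound. EC50 is the effective concentration that causes 50% loss of cellular microtubules.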

EC50 [3] [µM] | SMILES | IC50 [1] [µM] | IC50 [2] [µM]
 | COc1ccc(C2C=C(c3cc(OC)c(OC)c(OC)c3)NC(=S)N2)cc1OC (stereo unspecified) | > 100 | 56.3
 | COc1ccc(OC)c(C2C=C(c3cc(OC)c(OC)c(OC)c3)NC(=S)N2)c1 (stereo unspecified) | 36 | 32
 | COc1ccc(C2C=C(c3cc(OC)c(OC)c(OC)c3)NC(=S)N2)cc1[N+](=O)[O-] (stereo unspecified) | > 100 | > 100
 | COc1cc(C2=CC(c3ccc(Cl)cc3)NC(=S)N2)cc(OC)c1OC (stereo unspecified) | 55.5 | 48.3
 | COc1cc(C2=CC(c3cc(OC)c(OC)c(OC)c3)NC(=S)N2)cc(OC)c1OC (stereo unspecified) | > 100 | > 100
 | COc1cc(OC)c(C2C=C(c3cc(OC)c(OC)c(OC)c3)NC(=S)N2)c(OC)c1 (stereo unspecified) | 6.3 | 5.7
2.9 | COc1cc(OC)c(C2C=C(c3cc(OC)ccc3OC)NC(=S)N2)c(OC)c1 (stereo unspecified) | 6.1 | 0.4
 | COc1ccc(OC)c(C2=CC(c3ccc(OC)c([N+](=O)[O-])c3)NC(=S)N2)c1 (stereo unspecified) | 42 | 2.2
 | COc1cccc(C2C=C(c3cc(OC)c(OC)c(OC)c3)NC(=S)N2)c1 (stereo unspecified) | 59.5 | > 100
4.4 | COc1ccc(C2C=C(c3cc(OC)c(OC)c(OC)c3)NC(=S)N2)cc1O (stereo unspecified) | 6 | 0.5
 | COc1cc(C2=CC(c3ccc([N+](=O)[O-])cc3)NC(=S)N2)cc(OC)c1OC (stereo unspecified) | > 100 | > 100
 | COc1ccc(/C=C\c2cc(OC)c(OC)c(OC)c2)cc1O [COMBRETASTATIN A4] | 0.003 | 0.002
